≈ marks a conversion by molar mass, not a printed value.
Columns and labels:
[1] = test system: HeLa; experiment: Cellular uptake in human HeLa cells expressing human PEPT1 transporter after 45 mins; format: ADME, cell-based; settings: 0.75 h
Procedure, shortened: (§1)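 Direct uptake measured over 45 min and expressed as nmol/mg, in HeLa cells stably expressing hPEPT1 and in parental HeLa controls. Valacyclovir served as the positive control for hPEPT1 carrier-mediated uptake. Values are means ± SD of three experiments.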

[2] = test system: HFF; experiment: (§2) Cytotoxicity against HFF; format: cell-based; settings: human, hff
Procedure, shortened: (§3)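 Cytotoxicity scored visually in uninfected human foreskin fibroblasts, reported as the 50% inhibitory concentration.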

[3] = test system: Vaccinia virus; experiment: Antiviral activity against Vaccinia virus infected in human foreskin fibroblasts by plaque assay; format: functional, organism-based; settings: Orthopoxvirus vaccinia
[4] = test system: Liver; experiment: (§4) Metabolic stability in rat liver homogenate; format: ADME, tissue-based; settings: tissue homogenate
[5] = Permeability from apical to basolateral side in human Caco-2 cells after 21 days; format: ADME, cell-based; settings: read-out: permeability
Procedure, shortened: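 Caco-2 monolayers were used 21 days post-seeding. Basolateral aliquots were taken at set intervals and replaced with HEPES buffer pH 7.4. Monolayer integrity was checked by transepithelial resistance.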

[6] = test system: Cowpox virus; experiment: Antiviral activity against Cowpox virus infected in human foreskin fibroblasts by plaque assay; format: functional, organism-based
[7] = test system: Intestine; experiment: (§5) Metabolic stability in rat intestinal homogenate; format: ADME, tissue-based; settings: tissue homogenate
[8] = test system: Caco-2; experiment: Permeability from apical to basolateral side in human Caco-2 cells after 21 days relative to vidarabine; format: ADME, cell-based; settings: caco-2, 504 h
Procedure, shortened: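 Caco-2 monolayers were used 21 days post-seeding, with integrity checked by transepithelial resistance. Basolateral aliquots were taken at set intervals and replaced with HEPES buffer pH 7.4.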

[9] = Solubility in water; format: physicochemical
[10] = test system: Plasma; format: ADME, cell-free; settings: rat
[11] = test system: HeLa; experiment: Cellular uptake in human HeLa cells after 45 mins; format: ADME, cell-based; settings: 0.75 h; procedure, shortened: as §1
[12] = as §2; format: cell-based; settings: human, HFF cells; procedure, shortened: as §3
[13] = as §4; format: ADME, tissue-based; settings: liver homogenate
[14] = test system: Cowpox virus; experiment: Antiviral activity against Cowpox virus infected in HFF by plaque assay in presence of deoxy-coformycin; format: functional, organism-based
[15] = Cytotoxicity against HFF in presence of deoxy-coformycin; format: cell-based; settings: human, HFF cells
Procedure, shortened: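 Cytotoxicity was scored visually in uninfected HFF cells, with 1 μM deoxycoformycin present, and reported as the 50% inhibitory concentration.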

[16] = as §5; format: ADME, tissue-based, Intestine; settings: intestinal homogenate
[17] = test system: Vaccinia virus; experiment: Antiviral activity against Vaccinia virus infected in HFF by plaque assay in presence of deoxy-coformycin; format: functional, organism-based; settings: Orthopoxvirus vaccinia
[18] = Oral bioavailability in human; format: ADME, organism-based; settings: in vivo

Row | SMILES | CC50 [2] | EC50 [3] | t1/2 [4] | EC50 [6] | t1/2 [7] | solubility [9] | t1/2 [10] | also measured
1 | CC[C@H](C)[C@H](N)C(=O)OC[C@H]1O[C@@H](n2cnc3c(N)ncnc32)[C@@H](O)[C@@H]1O | > 100 µM | 4.5 µM | 3.6 min | 2.5 µM | 34.8 min | > 10000 µg/mL | 215 min | Drug uptake [1]: 202 nmol/mg; Papp A→B [5]: 1.03 ×10⁻⁶ cm/s; fold change (FC) [8]: 12.4; Drug uptake [11]: 7.5 nmol/mg
2 | CC[C@H](C)[C@@H](N)C(=O)OC[C@H]1O[C@@H](n2cnc3c(N)ncnc32)[C@@H](O)[C@@H]1O |  | 2.9 µM | 18.6 min | 3.5 µM | 474 min | > 10000 µg/mL | 96.6 min | 
3 | CC(C)[C@@H](N)C(=O)OC[C@H]1O[C@@H](n2cnc3c(N)ncnc32)[C@@H](O)[C@@H]1O | > 100 µM | 4.1 µM | 27.6 min | 8 µM | Stable | > 10000 µg/mL | 615.6 min | Papp A→B [5]: 0.601 ×10⁻⁶ cm/s; fold change (FC) [8]: 7.2
4 | Nc1ncnc2c1ncn2[C@@H]1O[C@H](CO)[C@@H](O)[C@@H]1O [VIDARABINE] |  | 6.2 µM |  | 12.6 µM |  | 470 µg/mL (≈ 1.76 mM) |  | CC50 [12]: > 100 µM; half-life [13]: 15 min; Papp A→B [5]: 0.083 ×10⁻⁶ cm/s; EC50 [14]: 1.4 µM; CC50 [15]: 90 µM; half-life [16]: 3 min; EC50 [17]: 1 µM
5 | COC(=O)[C@@H](NP(=O)(OC[C@H]1O[C@@H](n2cnc3c(N)ncnc32)[C@@H](O)[C@@H]1O)Oc1ccccc1)C(C)C (some centres not stated) |  |  | Stable |  | Stable | > 10000 µg/mL | 18 min | 
6 | Nc1ncnc2c1ncn2[C@@H]1O[C@H](COC(=O)[C@H](N)Cc2ccccc2)[C@@H](O)[C@@H]1O | > 100 µM | 2.3 µM | 6 min | 4 µM | 35.4 min | > 10000 µg/mL |  | 
7 | COC(=O)[C@H](NP(=O)(OC[C@H]1O[C@@H](n2cnc3c(N)ncnc32)[C@@H](O)[C@@H]1O)Oc1ccccc1)C(C)C (some centres not stated) |  |  | 355 min |  | 1099 min | > 10000 µg/mL | 21 min | 
8 | CC(C)[C@H](N)C(=O)OCCOCn1cnc2c(=O)[nH]c(N)nc21 [VALACYCLOVIR] |  |  |  |  |  |  |  | Drug uptake [1]: 221 nmol/mg; Drug uptake [11]: 11.6 nmol/mg
9 | Nc1ncnc2c1ncn2[C@@H]1O[C@H](COC(=O)[C@@H](N)Cc2ccccc2)[C@@H](O)[C@@H]1O |  | 1.8 µM |  | 3.5 µM | 16.2 min | > 10000 µg/mL |  | half-life [13]: 1.02 min; Papp A→B [5]: 0.668 ×10⁻⁶ cm/s; fold change (FC) [8]: 8.05
10 | CC(C)[C@H](N)C(=O)OC[C@H]1O[C@@H](n2cnc3c(N)ncnc32)[C@@H](O)[C@@H]1O |  | 4.8 µM | 1.8 min | 4 µM | 18 min | > 10000 µg/mL | 7.8 min | Drug uptake [1]: 80.3 nmol/mg; Drug uptake [11]: 3.9 nmol/mg
11 | CC(C)C[C@H](N)C(=O)OC[C@H]1O[C@@H](n2cnc3c(N)ncnc32)[C@@H](O)[C@@H]1O | > 100 µM | 3.3 µM | 3 min | 3 µM | 1.8 min | > 10000 µg/mL |  | 
12 | Nc1ccn(C[C@@H](CO)OCP(=O)(O)O)c(=O)n1.O.O [CIDOFOVIR] |  |  |  |  |  |  |  | bioavailability [18]: 2%
13 | Nc1ncnc2c1ncn2[C@@H]1O[C@H](COC(=O)[C@H](N)CC(=O)O)[C@@H](O)[C@@H]1O | > 100 µM | 2.5 µM |  | 4 µM |  | > 10000 µg/mL |  | 
14 | Nc1ncnc2c1ncn2[C@@H]1O[C@H](COC(=O)C[C@@H](N)C(=O)O)[C@@H](O)[C@@H]1O | > 100 µM | 3.5 µM |  | 25 µM |  | > 10000 µg/mL |  | 
15 | CC(C)C[C@@H](N)C(=O)OC[C@H]1O[C@@H](n2cnc3c(N)ncnc32)[C@@H](O)[C@@H]1O |  | 3 µM | 3.6 min | 2.5 µM | 2.4 min | > 10000 µg/mL |  | 

Source: ChEMBL document CHEMBL1143268 (Bioorg Med Chem Lett, 2009)
